Assay results taken from ChEMBL document CHEMBL1123208, “Quantitative structure-activity relationship of the mutagenicity of substituted N-nitroso-N-benzylmethylamines: possible implications for carcinogenicity” (J Med Chem, 1986).
Each block holds one compound with its values, some of them ahead of it.

Assays:
Salmonella typhimurium [1] = experiment: compound was tested for mutagenicity against Salmonella tester strain TA 1535 with hamster S9 mix (3 mg/plate) in cells at dose of 500 ug
[2] = Concentration in nmol/plate to induce 50 revertants/plate.; assay type: ADME
How it was run: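 Ames plate incorporation, S. typhimurium TA 1535, Aroclor-induced male hamster liver S9; duplicate plates, 10-point range 1–1000 µg/plate; 37 °C, 48 h; revertants counted by hand tally. Potency index: concentration (nmol/plate) inducing 50 revertants/plate, taken from linear portion of dose–response curve.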

Salmonella typhimurium [3] = experiment: Mutagenicity against Salmonella tester strain TA 1535 without hamster S9 mix (3 mg/plate) in cells.; assay type: functional, Salmonella enterica subsp. enterica serovar Typhimurium
Salmonella typhimurium [4] = experiment: compound was tested for mutagenicity against Salmonella tester strain TA 1535 with out hamster S9 mix (3 mg/plate) in cells at dose of 500 ug
Salmonella typhimurium [5] = experiment: compound was tested for mutagenicity against Salmonella tester strain TA 1535 with out hamster S9 mix (3 mg/plate) in cells at dose of 500 ug; assay type: functional, Salmonella enterica subsp. enterica serovar Typhimurium
How it was run: (§1)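 Plate incorporation assay in S. typhimurium TA 1535 without S9 activation. Compound in Me2SO, 1–1000 µg/plate, duplicate plates, mean revertants/plate; incubated 37 °C for 48 h, colonies hand-counted. Positive if two consecutive doses gave revertants more than twice the concurrent control mean.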

Salmonella typhimurium [6] = experiment: compound was tested for mutagenicity against Salmonella tester strain TA 1535 with hamster S9 mix (3 mg/plate) in cells at dose of 100 ug; assay type: functional, Salmonella enterica subsp. enterica serovar Typhimurium
How it was run: as §1, with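 “with Aroclor-induced male hamster liver” for “without”, “(3 mg/plate).” for “activation.”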

Salmonella typhimurium [7] = experiment: compound was tested for mutagenicity against Salmonella tester strain TA 1535 with hamster S9 mix (3 mg/plate) in cells at dose of 50 ug; assay type: functional, Salmonella enterica subsp. enterica serovar Typhimurium
How it was run: as §1, with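 “with Aroclor-induced male hamster liver” for “without”, “(3 mg/plate).” for “activation.”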

Salmonella typhimurium [8] = experiment: compound was tested for mutagenicity against Salmonella tester strain TA 1535 with hamster S9 mix (3 mg/plate) in cells at dose of 250 ug; assay type: functional, Salmonella enterica subsp. enterica serovar Typhimurium
How it was run: as §1, with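 “with Aroclor-induced male hamster liver” for “without”, “(3 mg/plate).” for “activation.”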

Salmonella typhimurium [9] = experiment: compound was tested for mutagenicity against Salmonella tester strain TA 1535 with out hamster S9 mix (3 mg/plate) in cells at dose of 1000 ug; assay type: functional, Salmonella enterica subsp. enterica serovar Typhimurium
How it was run: as §1

Salmonella typhimurium [10] = experiment: compound was tested for mutagenicity against Salmonella tester strain TA 1535 with hamster S9 mix (3 mg/plate) in cells.; assay type: functional, Salmonella enterica subsp. enterica serovar Typhimurium
How it was run: as §1, with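 “with Aroclor-induced male hamster liver” for “without”, “(3 mg/plate).” for “activation.”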

Salmonella typhimurium [11] = experiment: compound was tested for mutagenicity against Salmonella tester strain TA 1535 with hamster S9 mix (3 mg/plate) in cells at dose of 2.5 ug; assay type: functional, Salmonella enterica subsp. enterica serovar Typhimurium
How it was run: as §1, with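 “with Aroclor-induced male hamster liver” for “without”, “(3 mg/plate).” for “activation.”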

Salmonella typhimurium [12] = experiment: compound was tested for mutagenicity against Salmonella tester strain TA 1535 with hamster S9 mix (3 mg/plate) in cells at dose of 25 ug; assay type: functional, Salmonella enterica subsp. enterica serovar Typhimurium
How it was run: as §1, with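 “with Aroclor-induced male hamster liver” for “without”, “(3 mg/plate).” for “activation.”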

Salmonella typhimurium [13] = experiment: compound was tested for mutagenicity against Salmonella tester strain TA 1535 with out hamster S9 mix (3 mg/plate) in cells at dose of 100 ug; assay type: functional, Salmonella enterica subsp. enterica serovar Typhimurium
How it was run: as §1

Salmonella typhimurium [14] = experiment: compound was tested for mutagenicity against Salmonella tester strain TA 1535 with out hamster S9 mix (3 mg/plate) in cells.; assay type: functional, Salmonella enterica subsp. enterica serovar Typhimurium
How it was run: as §1

Salmonella typhimurium [15] = experiment: compound was tested for mutagenicity against Salmonella tester strain TA 1535 with hamster S9 mix (3 mg/plate) in cells at dose of 1 ug; assay type: functional, Salmonella enterica subsp. enterica serovar Typhimurium
How it was run: as §1, with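 “with Aroclor-induced male hamster liver” for “without”, “(3 mg/plate).” for “activation.”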

Salmonella typhimurium [16] = experiment: compound was tested for mutagenicity against Salmonella tester strain TA 1535 with out hamster S9 mix (3 mg/plate) in cells at dose of 250 ug; assay type: functional, Salmonella enterica subsp. enterica serovar Typhimurium
How it was run: as §1

Salmonella typhimurium [17] = experiment: compound was tested for mutagenicity against Salmonella tester strain TA 1535 with hamster S9 mix (3 mg/plate) in cells at dose of 5 ug; assay type: functional, Salmonella enterica subsp. enterica serovar Typhimurium
How it was run: as §1, with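 “with Aroclor-induced male hamster liver” for “without”, “(3 mg/plate).” for “activation.”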

Salmonella typhimurium [18] = experiment: compound was tested for mutagenicity against Salmonella tester strain TA 1535 with hamster S9 mix (3 mg/plate) in cells at dose of 500 ug; assay type: functional, Salmonella enterica subsp. enterica serovar Typhimurium
How it was run: as §1, with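 “with Aroclor-induced male hamster liver” for “without”, “(3 mg/plate).” for “activation.”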

Salmonella typhimurium [19] = experiment: compound was tested for mutagenicity against Salmonella tester strain TA 1535 with out hamster S9 mix (3 mg/plate) in cells at dose of 1 ug; assay type: functional, Salmonella enterica subsp. enterica serovar Typhimurium
How it was run: as §1

Salmonella typhimurium [20] = experiment: compound was tested for mutagenicity against Salmonella tester strain TA 1535 with hamster S9 mix (3 mg/plate) in cells at dose of 1000 ug; assay type: functional, Salmonella enterica subsp. enterica serovar Typhimurium
How it was run: as §1, with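 “with Aroclor-induced male hamster liver” for “without”, “(3 mg/plate).” for “activation.”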

Salmonella typhimurium [21] = experiment: compound was tested for mutagenicity against Salmonella tester strain TA 1535 with hamster S9 mix (3 mg/plate) in cells at dose of 10 ug; assay type: functional, Salmonella enterica subsp. enterica serovar Typhimurium
How it was run: as §1, with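 “with Aroclor-induced male hamster liver” for “without”, “(3 mg/plate).” for “activation.”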

Salmonella typhimurium [22] = experiment: compound was tested for mutagenicity against Salmonella tester strain TA 1535 with out hamster S9 mix (3 mg/plate) in cells at dose of 10 ug; assay type: functional, Salmonella enterica subsp. enterica serovar Typhimurium
How it was run: as §1

Salmonella typhimurium [23] = experiment: compound was tested for mutagenicity against Salmonella tester strain TA 1535 with out hamster S9 mix (3 mg/plate) in cells at dose of 5 ug; assay type: functional, Salmonella enterica subsp. enterica serovar Typhimurium
How it was run: as §1

Salmonella typhimurium [24] = experiment: compound was tested for mutagenicity against Salmonella tester strain TA 1535 with out hamster S9 mix (3 mg/plate) in cells at dose of 25 ug; assay type: functional, Salmonella enterica subsp. enterica serovar Typhimurium
How it was run: as §1

Salmonella typhimurium [25] = experiment: compound was tested for mutagenicity against Salmonella tester strain TA 1535 with hamster S9 mix (3 mg/plate) in cells. Activity expressed as no. of cells; assay type: functional, Salmonella enterica subsp. enterica serovar Typhimurium
How it was run: as §1, with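 “with Aroclor-induced male hamster liver” for “without”, “(3 mg/plate).” for “activation.”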

Salmonella typhimurium [26] = experiment: compound was tested for mutagenicity against Salmonella tester strain TA 1535 with out hamster S9 mix (3 mg/plate) in cells at dose of 50 ug; assay type: functional, Salmonella enterica subsp. enterica serovar Typhimurium
How it was run: as §1

Salmonella typhimurium [27] = experiment: compound was tested for mutagenicity against Salmonella tester strain TA 1535 with out hamster S9 mix (3 mg/plate) in cells at dose of 2.5 ug; assay type: functional, Salmonella enterica subsp. enterica serovar Typhimurium
How it was run: as §1

- Log 1/C [2]: -1.961
Compound: CN(Cc1cccc(C(F)(F)F)c1)N=O
- No. of revertants per plate (Salmonella typhimurium [1]): 127
- Activity (Salmonella typhimurium [3]): 21
- No. of revertants per plate (Salmonella typhimurium [4]): 18

Compound: CN(Cc1cccc(Cl)c1)N=O
- No. of revertants per plate (Salmonella typhimurium [1]): 215
- Log 1/C [2]: -1.512
- Activity (Salmonella typhimurium [3]): 17
- No. of revertants per plate (Salmonella typhimurium [4]): 15

Compound: COC(=O)c1ccc(CN(C)N=O)cc1
- No. of revertants per plate (Salmonella typhimurium [1]): 18
- Activity (Salmonella typhimurium [3]): 14
- No. of revertants per plate (Salmonella typhimurium [4]): 15

Compound: COc1cccc(CN(C)N=O)c1
- No. of revertants per plate (Salmonella typhimurium [1]): 145
- Log [2]: -1.886 (degrees C)-1
- Activity (Salmonella typhimurium [3]): 25
- No. of revertants per plate (Salmonella typhimurium [4]): 18

Compound: CN(Cc1cccc(Br)c1)N=O
- No. of revertants per plate (Salmonella typhimurium [1]): 223
- Log 1/C [2]: -1.552
- Activity (Salmonella typhimurium [3]): 11
- No. of revertants per plate (Salmonella typhimurium [4]): 11

Compound: Cc1cccc(CN(C)N=O)c1
- No. of revertants per plate (Salmonella typhimurium [1]): 106
- Log 1/C [2]: -3.039
- Activity (Salmonella typhimurium [3]): 16
- No. of revertants per plate (Salmonella typhimurium [4]): 14

Compound: CN(Cc1ccc(Br)cc1)N=O
- No. of revertants per plate (Salmonella typhimurium [5]): 13
- No. of revertants per plate (Salmonella typhimurium [6]): 64
- No. of revertants per plate (Salmonella typhimurium [7]): 32
- No. of revertants per plate (Salmonella typhimurium [8]): 155
- No. of revertants per plate (Salmonella typhimurium [9]): 15
- Activity (Salmonella typhimurium [10]): 13
- No. of revertants per plate (Salmonella typhimurium [11]): 12
- No. of revertants per plate (Salmonella typhimurium [12]): 21
- No. of revertants per plate (Salmonella typhimurium [13]): 16
- Activity (Salmonella typhimurium [14]): 14
- No. of revertants per plate (Salmonella typhimurium [15]): 12
- No. of revertants per plate (Salmonella typhimurium [16]): 11
- No. of revertants per plate (Salmonella typhimurium [17]): 15
- No. of revertants per plate (Salmonella typhimurium [18]): 183
- No. of revertants per plate (Salmonella typhimurium [19]): 14
- Log 1/C [2]: -1.998
- Activity (Salmonella typhimurium [3]): 12
- No. of revertants per plate (Salmonella typhimurium [20]): 201
- No. of revertants per plate (Salmonella typhimurium [21]): 14
- No. of revertants per plate (Salmonella typhimurium [22]): 18
- No. of revertants per plate (Salmonella typhimurium [23]): 21
- No. of revertants per plate (Salmonella typhimurium [24]): 14
- Activity (Salmonella typhimurium [25]): 17
- No. of revertants per plate (Salmonella typhimurium [26]): 10
- No. of revertants per plate (Salmonella typhimurium [27]): 13

Compound: CN(Cc1cccc([N+](=O)[O-])c1)N=O
- Log 1/C [2]: -1.796
